Cl transport mod = modulates chloride dependent transport by human KCC2 | KCC2 cells, thallium flux FluoZin-2 fluorescence | hit rate 2.2% among 190,000 | Q9H2X9 | B-score of Tl+ flux slope (higher = more flux/activation; lower = inhibition) at 10 µM;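 active = thallium flux slope and its plate-corrected score both differing from the plate sample mean at a set confidence after two filtering rounds, in either direction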;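 also: slope of fluorescence scaled to starting intensity during 10 to 20 s after thallium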
Target sequence (Q9H2X9 whole entry, looked up): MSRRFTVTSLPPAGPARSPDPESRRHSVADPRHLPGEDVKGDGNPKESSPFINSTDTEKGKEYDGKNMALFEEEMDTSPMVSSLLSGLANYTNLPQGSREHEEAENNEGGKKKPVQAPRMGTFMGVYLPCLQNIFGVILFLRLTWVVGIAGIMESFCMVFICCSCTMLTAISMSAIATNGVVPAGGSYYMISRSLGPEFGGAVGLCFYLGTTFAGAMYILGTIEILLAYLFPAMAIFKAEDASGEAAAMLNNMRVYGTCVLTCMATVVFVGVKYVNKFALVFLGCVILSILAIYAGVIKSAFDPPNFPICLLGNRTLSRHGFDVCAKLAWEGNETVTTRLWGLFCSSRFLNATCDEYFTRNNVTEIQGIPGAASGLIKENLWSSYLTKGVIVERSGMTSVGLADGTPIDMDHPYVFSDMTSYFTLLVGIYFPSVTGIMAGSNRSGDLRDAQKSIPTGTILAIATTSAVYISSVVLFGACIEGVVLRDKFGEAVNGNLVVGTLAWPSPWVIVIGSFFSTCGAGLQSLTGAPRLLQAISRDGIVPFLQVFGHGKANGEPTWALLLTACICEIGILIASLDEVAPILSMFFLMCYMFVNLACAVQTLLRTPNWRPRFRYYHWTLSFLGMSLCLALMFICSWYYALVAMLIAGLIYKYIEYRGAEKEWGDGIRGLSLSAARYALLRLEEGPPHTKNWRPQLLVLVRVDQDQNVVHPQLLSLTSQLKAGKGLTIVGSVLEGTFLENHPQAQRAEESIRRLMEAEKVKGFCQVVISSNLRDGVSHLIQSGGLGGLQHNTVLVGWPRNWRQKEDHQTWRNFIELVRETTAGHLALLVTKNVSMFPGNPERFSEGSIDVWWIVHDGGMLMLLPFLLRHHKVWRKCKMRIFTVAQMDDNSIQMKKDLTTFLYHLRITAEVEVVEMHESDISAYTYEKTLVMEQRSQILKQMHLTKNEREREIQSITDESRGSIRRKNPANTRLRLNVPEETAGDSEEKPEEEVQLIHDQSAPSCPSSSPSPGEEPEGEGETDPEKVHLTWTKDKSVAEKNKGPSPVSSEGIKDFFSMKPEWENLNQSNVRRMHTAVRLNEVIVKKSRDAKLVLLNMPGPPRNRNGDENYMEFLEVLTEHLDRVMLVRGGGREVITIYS
STAT3 act-1 = increases IL-6 driven STAT3 reporter signal; U3A cells, IL-6 STAT3-luciferase reporter, luminescence; 100% = signal with IL-6 EC80 alone; activation (% of control), % at 5.6 µM; hit rate 0.91% among 190,000;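 active = activation above the screen-wide mean of compound activation plus 3 SD, cut at about 130% in these data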
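Material: STAT3-luciferase reporter U3A cells; Probe or stimulus: IL-6 (33 ng/mL); Incubation: compound pre-incubation 1 h before IL-6, then 6 h stimulation at 37 °C; Technique: luminescence from STAT3-driven luciferase reporter; Evaluation: % activation versus median of IL-6-stimulated wells; Controls: IL-6-only high control.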
STAT1 act-1 = activators of IFN-gamma induced STAT1 signaling; NIH 3T3 STAT1-luciferase reporter, luminescence; 100% = IFN-gamma alone, no compound; hit rate 2.6% among 200,000; AID 932; activation (% of control), % at 5.5 µM;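 active = activation above the screen-wide mean activation plus 3 SD, cut at about 130% in these data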
STAT1 blocker = inhibitors of IFN-gamma induced STAT1 signaling; inhibition, % at 5.5 µM; NIH 3T3 STAT1-luciferase reporter, luminescence; hit rate 0.35% among 200,000;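 active = inhibition above a set limit, the mean inhibition across all tested compounds plus 3 SD, cut at about 34% in these data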
HSV replic up = increases HSV replication in cells | HSV replication augmentation in cells, fold increase | maximum fold increase | hit rate 0.005% among 220,000; in the data active = maximum fold increase above about 1.5; inconclusive = no clear call, values can overlap the other calls; tested in PC3 cells
STAT3 inh = inhibitors of IL-6 induced STAT3 signaling; U3A cells, IL-6 STAT3-luciferase reporter, luminescence; host cell line lacks STAT1; inhibition, % at 5.5 µM; hit rate 0.89% among 190,000;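 active = inhibition above the mean inhibition across all screened compounds plus 3 SD, cut at about 44% in these data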
STAT3 act-2 = confirmation of STAT3 signaling activators | shares compounds with STAT3 act-1 | U3A STAT3-luciferase reporter, IL-6 potentiation, luminescence; U3A cells lack STAT1; 100 means same as IL-6 alone | potentiation (% of control), % at 5.7 µM | hit rate 64% among 1,200;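 active = percent activation of the STAT3 luciferase reporter above a set limit taken from the earlier primary screen, cut at about 130% in these data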
NFkB act 2 = counter-screen for STAT3 activators: NF-kappaB activation; activation (% of control), % at 5.7 µM; AID 1309; hit rate 11% among 1,200; human cells, NF-kappaB reporter activation; shares compounds with STAT3 act-1; in the data active = activation above about 120%;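 also: reporter induced by TNF-alpha stimulation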
STAT1 act-2 = STAT1 activation in STAT3 activator counter-screen; shares compounds with STAT3 act-1; NIH 3T3 STAT1-luciferase reporter, IFN-gamma, luminescence; activation (% of control), % at 5.7 µM; hit rate 13% among 1,200;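 active = activation above the solvent-only control well mean plus 3 SD, set per screening run, cut at about 120% in these data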
Of the large screens only hits and unclear results are named; the others gave an inactive call (follow-up assays come after a bar, where shown). Shown are actives, neighbours in structure and some others; about 5.5% of the full set was active somewhere.

O=C(CCCn1cnc([N+](=O)[O-])n1)Nc1cccc2ccccc12	STAT3 act-1 138 | STAT3 act-2 inactive | NFkB act 2 inactive | STAT1 act-2 inactive
O=C(O)c1nccnc1C(=O)Nc1ccccc1-c1ccccc1	none (no result: STAT3 act-1, STAT1 act-1, STAT1 blocker, STAT3 inh)
N#C/C(=N\Nc1ccccc1)C(=N)N1CCOCC1	none
COC(=O)c1[nH]c2ccc(F)cc2c1NS(=O)(=O)c1ccc(OC)cc1OC	STAT3 act-1 143 (no result: Cl transport mod) | STAT3 act-2 inactive | NFkB act 2 inactive | STAT1 act-2 inactive
COC(=O)C1=C(C(=O)OC)SC(=C2C(=S)C(C)(C)N(C(=O)CC(C)C)c3ccccc32)S1	none
CC(=O)Nc1cc(C)nn1-c1nc2ccccc2s1	STAT3 act-1 148 (no result: HSV replic up) | STAT3 act-2 181 | NFkB act 2 122 | STAT1 act-2 144
COc1ccc(CCN=C(N)NS(=O)(=O)c2ccc(F)cc2)cc1	none
CCC(=O)Nc1ccc2c(c1)C(=O)N(C)C2=O	none
Cn1c(=O)c2c(c3ccccc31)OC(=O)CC2c1cccnc1 (stereo unspecified)	STAT3 act-1 136.9 | STAT3 act-2 inactive | NFkB act 2 inactive | STAT1 act-2 inactive
COc1cc(-c2nc3ccccc3s2)ccc1O	STAT3 act-1 140.9 (no result: Cl transport mod) | STAT3 act-2 134.7 | NFkB act 2 inactive | STAT1 act-2 121.2
Cc1cc(NC(=O)CSC2=Nc3ccccc3C3=NC(Cc4ccccc4)C(=O)N23)n[nH]1 (stereo unspecified)	none
Nc1ccc(-c2nc3ccc(N)cc3o2)cc1	none
O=C(CCCc1ccccc1)NCc1ccc(F)cc1	none
COc1ccc(OC)c(NC(=O)c2ccc(-n3cccn3)nc2)c1	none
C=Cn1cc[n+](CC(=O)C(C)(C)C)c1	none
O=C(CN1CCN(S(=O)(=O)c2ccccc2)CC1)Nc1ccc([N+](=O)[O-])cc1	none
O=C(NC(=S)Nn1cnc2c(cnn2-c2ccccc2)c1=O)c1ccc(Cl)cc1	none
O=C1CCCCCN1Cc1nnc(SCc2nc3ccccc3s2)n1-c1ccccn1	STAT3 act-1 139.8 | STAT3 act-2 150.6 | NFkB act 2 128.5 | STAT1 act-2 144.9
COc1cc(/C=N/NC(N)=S)ccc1OCC(=O)Nc1ccc(C)cc1	STAT3 act-1 154 | STAT3 act-2 inactive | NFkB act 2 inactive | STAT1 act-2 inactive
Cn1c(Sc2ccc(Cl)cc2)c(C=O)c2ccccc21	STAT3 act-1 169.9 (no result: Cl transport mod) | STAT3 act-2 140.0 | NFkB act 2 inactive | STAT1 act-2 inactive
N/C(=N\N=C\c1ccc(O)c(O)c1)c1nonc1N	none (no result: STAT3 act-1, STAT1 act-1, STAT1 blocker, STAT3 inh)
CCCC1=Nc2cc(C(=O)NCCCOCC)ccc2Sc2ccccc21	STAT3 act-1 136.6 | STAT3 act-2 inactive | NFkB act 2 156.3 | STAT1 act-2 inactive
O=C(Nc1ccc2c(c1)OCO2)c1cc2nc(C3CC3)cc(C(F)(F)F)n2n1	none (no result: Cl transport mod)
COc1ccc(N(CC(=O)NCCSC2CCCCC2)S(C)(=O)=O)c(OC)c1	none
CN1C(=O)/C(=N\OC(=O)c2cccc3ccccc23)c2ccccc21	STAT3 act-1 141.4 | STAT3 act-2 inactive | NFkB act 2 inactive | STAT1 act-2 inactive
CCOC(=O)c1cnc2c(OC)cccc2c1Nc1ccc2c(c1)OCCO2	none
Cc1cccc(Nc2nnc(SC/C(O)=C(\C#N)c3nc4ccccc4[nH]3)s2)c1	STAT3 act-1 143 | STAT3 act-2 153 | NFkB act 2 inactive | STAT1 act-2 inactive
O=C(CSc1n[nH]c(=O)n1C1CC1)NCc1ccccc1	none (no result: STAT3 act-1, STAT1 act-1, STAT1 blocker, STAT3 inh)
COc1cccc(CN2CCNC(=O)C2CC(=O)NCCn2cccn2)c1OC (stereo unspecified)	none
COc1ccccc1-c1nnc(SCC(=O)O)n1C	STAT3 act-1 164 (no result: Cl transport mod) | STAT3 act-2 153 | NFkB act 2 inactive | STAT1 act-2 inactive
CNc1nc(-c2c[nH]c3ccccc23)cs1	STAT3 act-1 160.6 | STAT3 act-2 152.0 | NFkB act 2 inactive | STAT1 act-2 inactive
CCOc1ccccc1CN1CCN(Cc2cc3ccccc3[nH]2)CC1CCO (stereo unspecified)	STAT3 act-1 136.1 | STAT3 act-2 150.2 | NFkB act 2 inactive | STAT1 act-2 inactive
CC(=O)N1CCN(S(=O)(=O)c2ccc(Cl)cc2F)CC1	none
CCOc1ccc(N2C(=O)C3C(c4ccc(O)cc4)NC(CCSC)(C(=O)OC)C3C2=O)cc1 (stereo unspecified)	none
Cc1noc(NS(=O)(=O)c2ccc(N/C=C/C(=O)c3cccnc3)cc2)c1C	none
c1ccc2c(c1)CCCN2Cc1nnc2n1CCCCC2	STAT3 act-1 140.2 | STAT3 act-2 inactive | NFkB act 2 inactive | STAT1 act-2 inactive
Cc1nn(-c2ccc(Cl)cc2)c(N)c1C(O)(CSc1nccn1C)C(F)(F)F (stereo unspecified)	STAT3 act-1 143 | STAT3 act-2 134 | NFkB act 2 inactive | STAT1 act-2 inactive
COc1ccccc1C(=O)COC(=O)c1ccccc1O	STAT3 act-1 151.2 | STAT3 act-2 150.1 | NFkB act 2 inactive | STAT1 act-2 inactive
CCOC(=O)CC(=O)CSc1nc(-c2ccc3c(c2)OCO3)cc(C(F)(F)F)c1C#N	STAT3 act-1 140, HSV replic up inconclusive | STAT3 act-2 inactive | NFkB act 2 inactive | STAT1 act-2 inactive
Cc1cc(NC(=O)CN2CCOCC2)n(-c2nc3ccccc3s2)n1	STAT3 act-1 165 | STAT3 act-2 146 | NFkB act 2 inactive | STAT1 act-2 inactive
Cc1nn(-c2ccccc2)c(N)c1C(O)(CSc1nccn1C)C(F)(F)F (stereo unspecified)	none
CC1=NN(c2ccccc2)C(=O)/C1=C/c1ccc[nH]1	STAT3 act-1 150.4 | STAT3 act-2 159.8 | NFkB act 2 inactive | STAT1 act-2 inactive
Cc1ccc(C(=O)Nc2ccc(S(=O)(=O)NCc3ccco3)cc2)cc1	none
Cc1ccc(-c2nc(NCc3ccco3)c3ccccc3n2)cc1	STAT3 act-1 138.7 | STAT3 act-2 152.7 | NFkB act 2 inactive | STAT1 act-2 inactive
O=C(C1CC1)N1N=C(C2CCCCC2)CC1(O)C(F)(F)F (stereo unspecified)	none
CCOC(=O)c1ccc(NC(=S)Nc2ccccc2)cc1	none
CCOCCCNC(=O)C(NC(=O)Cc1c[nH]c2ccccc12)c1ccccc1 (stereo unspecified)	STAT3 act-1 144.2 | STAT3 act-2 135.4 | NFkB act 2 inactive | STAT1 act-2 inactive

Screening results: PubChem BioAssay, several laboratories
